Measured values published in ChEMBL document CHEMBL5724801, “EUbOPEN Chemogenomics Library - Multiplex” (2024).
Values joined by “and” are separate entries in the source; they are usually repeats but may differ in a detail not shown here. Equal entries are not always repeated.

Experiments:
Fibroblast = experiment: Multiplex assay against human fibroblast; type: toxicity, cell-based
Outline: (§1)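 With compound added, live cells were imaged on a CQ1 microscope at 37°C and 5% CO2; staining with Hoechst33342, BioTracker Green Microtubule Cytoskeleton Dye, MitoTracker Red and Annexin V Alexa Fluor 680 had been done at seeding. The CellPathfinder machine-learning gating scheme split cells into Hoechst high-intensity objects or normal cells, normal cells into healthy, pyknosed or fragmented nuclei, and pyknosed cells into mitotic or apoptotic. The tubulin, mitochondrial-mass and membrane-permeability phenotypes are per cents of healthy-nucleus cells.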

U2OS = experiment: Multiplex assay against U2OS; type: toxicity, cell-based; details: human; outline: as §1
[1] = 12 h, 1 µM, compound concentration 1 uM
[2] = 12 h, 10 µM, compound concentration 10 uM
[3] = 24 h, 1 µM, compound concentration 1 uM
[4] = 24 h, 10 µM, compound concentration 10 uM
[5] = 48 h, 1 µM, compound concentration 1 uM
[6] = 48 h, 10 µM, compound concentration 10 uM

In the case of `CC(C)[C@H](C(=O)Nc1ccc(C(=O)NO)cc1)c1ccccc1` [AR-42], the “Population Apoptotic (%)” value (Fibroblast; [1]) is reported as 28.12% and 16.67%, the “Population Fragmented Nuclei (%)” value (Fibroblast; [1]) is reported as 8.81% and 7.87% and the “Population Healthy Nuclei (%)” value (Fibroblast; [1]) is reported as 74.61% and 85.39%. The “Population Hoechst High Intensity Objects (%)” value (Fibroblast; [1]) was 0%, the “Population Membrane Permeable-Phenotype (%)” value (Fibroblast; [1]) was 3.47% and 2.63% and the “Population Mitochondria Different-Phenotype (%)” value (Fibroblast; [1]) was 4.17% and 7.89%. For the same compound, the “Population Mitotic Cells (%)” value (Fibroblast; [1]) was 71.88% and 83.33%, the “Population Normal (%)” value (Fibroblast; [1]) was 100% and the “Population Pyknosed Nuclei (%)” value (Fibroblast; [1]) was 16.58% and 6.74%. The “Population Tubulin-Different-Phenotype (%)” value (Fibroblast; [1]) was 4.17% and 7.24%, the “Total Cell Count” value (Fibroblast; [1]) was 193 and 178 and the “Population Apoptotic (%)” value (Fibroblast; [2]) was 32% and 26.67%. For the same compound, the “Population Fragmented Nuclei (%)” value (Fibroblast; [2]) was 10.88% and 4.5%, the “Population Healthy Nuclei (%)” value (Fibroblast; [2]) was 76.17% and 88.74% and the “Population Hoechst High Intensity Objects (%)” value (Fibroblast; [2]) was 0%. The “Population Membrane Permeable-Phenotype (%)” value (Fibroblast; [2]) was 6.8% and 2.54%, the “Population Mitochondria Different-Phenotype (%)” value (Fibroblast; [2]) was 5.44% and 5.58% and the “Population Mitotic Cells (%)” value (Fibroblast; [2]) was 68% and 73.33%. The “Population Normal (%)” value (Fibroblast; [2]) was 100%, the “Population Pyknosed Nuclei (%)” value (Fibroblast; [2]) was 12.95% and 6.76% and the “Population Tubulin-Different-Phenotype (%)” value (Fibroblast; [2]) was 7.48% and 5.58%. For the same compound, the “Total Cell Count” value (Fibroblast; [2]) was 193 and 222, the “Population Apoptotic (%)” value (Fibroblast; [3]) was 40% and 44.44% and the “Population Fragmented Nuclei (%)” value (Fibroblast; [3]) was 11.98% and 8.95%. For the same compound, the “Population Healthy Nuclei (%)” value (Fibroblast; [3]) was 80.21% and 86.32%, the “Population Hoechst High Intensity Objects (%)” value (Fibroblast; [3]) was 0% and the “Population Membrane Permeable-Phenotype (%)” value (Fibroblast; [3]) was 2.6% and 3.05%. The “Population Mitochondria Different-Phenotype (%)” value (Fibroblast; [3]) was 2.6% and 3.66%, the “Population Mitotic Cells (%)” value (Fibroblast; [3]) was 60% and 55.56% and the “Population Normal (%)” value (Fibroblast; [3]) was 100%. The “Population Pyknosed Nuclei (%)” value (Fibroblast; [3]) was 7.81% and 4.74%, the “Population Tubulin-Different-Phenotype (%)” value (Fibroblast; [3]) was 1.95% and 1.83% and the “Total Cell Count” value (Fibroblast; [3]) was 192 and 190. For the same compound, the “Population Apoptotic (%)” value (Fibroblast; [4]) was 50% and 57.14%, the “Population Fragmented Nuclei (%)” value (Fibroblast; [4]) was 11.56% and 10.3% and the “Population Healthy Nuclei (%)” value (Fibroblast; [4]) was 79.19% and 83.69%. For the same compound, the “Population Hoechst High Intensity Objects (%)” value (Fibroblast; [4]) was 0%, the “Population Membrane Permeable-Phenotype (%)” value (Fibroblast; [4]) was 3.65% and 0% and the “Population Mitochondria Different-Phenotype (%)” value (Fibroblast; [4]) was 4.38% and 6.67%. For the same compound, the “Population Mitotic Cells (%)” value (Fibroblast; [4]) was 50% and 42.86%, the “Population Normal (%)” value (Fibroblast; [4]) was 100% and the “Population Pyknosed Nuclei (%)” value (Fibroblast; [4]) was 9.25% and 6.01%. The “Population Tubulin-Different-Phenotype (%)” value (Fibroblast; [4]) was 3.65% and 2.56%, the “Total Cell Count” value (Fibroblast; [4]) was 173 and 233 and the “Population Apoptotic (%)” value (Fibroblast; [5]) was 37.5% and 50%. For the same compound, the “Population Fragmented Nuclei (%)” value (Fibroblast; [5]) was 15.15% and 11.46%, the “Population Healthy Nuclei (%)” value (Fibroblast; [5]) was 76.77% and 82.29% and the “Population Hoechst High Intensity Objects (%)” value (Fibroblast; [5]) was 0%. The “Population Membrane Permeable-Phenotype (%)” value (Fibroblast; [5]) was 1.32% and 1.27%, the “Population Mitochondria Different-Phenotype (%)” value (Fibroblast; [5]) was 19.74% and 7.59% and the “Population Mitotic Cells (%)” value (Fibroblast; [5]) was 62.5% and 50%. The “Population Normal (%)” value (Fibroblast; [5]) was 100%, the “Population Pyknosed Nuclei (%)” value (Fibroblast; [5]) was 8.08% and 6.25% and the “Population Tubulin-Different-Phenotype (%)” value (Fibroblast; [5]) was 2.63% and 3.8%. The “Total Cell Count” value (Fibroblast; [5]) was 198 and 192, the “Population Apoptotic (%)” value (Fibroblast; [6]) was 31.48% and 89.58% and the “Population Fragmented Nuclei (%)” value (Fibroblast; [6]) was 17.84% and 9.95%. The “Population Healthy Nuclei (%)” value (Fibroblast; [6]) was 52.97% and 64.92%, the “Population Hoechst High Intensity Objects (%)” value (Fibroblast; [6]) was 0% and the “Population Membrane Permeable-Phenotype (%)” value (Fibroblast; [6]) was 1.02% and 3.23%. The “Population Mitochondria Different-Phenotype (%)” value (Fibroblast; [6]) was 21.43% and 8.06%, the “Population Normal (%)” value (Fibroblast; [6]) was 100% and the “Population Pyknosed Nuclei (%)” value (Fibroblast; [6]) was 29.19% and 25.13%. For the same compound, the “Total Cell Count” value (Fibroblast; [6]) was 185 and 191, the “Population Apoptotic (%)” value (U2OS; [1]) was 27.71% and 34.88% and the “Population Fragmented Nuclei (%)” value (U2OS; [1]) was 2.59% and 3.95%. The “Population Healthy Nuclei (%)” value (U2OS; [1]) was 77.88% and 71.75%, the “Population Hoechst High Intensity Objects (%)” value (U2OS; [1]) was 0% and the “Population Membrane Permeable-Phenotype (%)” value (U2OS; [1]) was 0.6% and 1.57%. For the same compound, the “Population Mitochondria Different-Phenotype (%)” value (U2OS; [1]) was 0.3% and 7.87%, the “Population Mitotic Cells (%)” value (U2OS; [1]) was 72.29% and 65.12% and the “Population Normal (%)” value (U2OS; [1]) was 100%. The “Population Pyknosed Nuclei (%)” value (U2OS; [1]) was 19.53% and 24.29%, the “Population Tubulin-Different-Phenotype (%)” value (U2OS; [1]) was 0.6% and 0% and the “Total Cell Count” value (U2OS; [1]) was 425 and 177. The “Population Apoptotic (%)” value (U2OS; [2]) was 22.08% and 11.11%, the “Population Fragmented Nuclei (%)” value (U2OS; [2]) was 2.31% and 1.96% and the “Population Healthy Nuclei (%)” value (U2OS; [2]) was 75.5% and 80.39%. For the same compound, the “Population Hoechst High Intensity Objects (%)” value (U2OS; [2]) was 0%, the “Population Membrane Permeable-Phenotype (%)” value (U2OS; [2]) was 0.38% and 3.25% and the “Population Mitochondria Different-Phenotype (%)” value (U2OS; [2]) was 0% and 2.44%. For the same compound, the “Population Mitotic Cells (%)” value (U2OS; [2]) was 77.92% and 88.89%, the “Population Normal (%)” value (U2OS; [2]) was 100% and the “Population Pyknosed Nuclei (%)” value (U2OS; [2]) was 22.19% and 17.65%. For the same compound, the “Population Tubulin-Different-Phenotype (%)” value (U2OS; [2]) was 0.76% and 0.81%, the “Total Cell Count” value (U2OS; [2]) was 347 and 153 and the “Population Apoptotic (%)” value (U2OS; [3]) was 34.74% and 52.56%. For the same compound, the “Population Fragmented Nuclei (%)” value (U2OS; [3]) was 5.86% and 12.17%, the “Population Healthy Nuclei (%)” value (U2OS; [3]) was 51.35% and 46.56% and the “Population Hoechst High Intensity Objects (%)” value (U2OS; [3]) was 0%. The “Population Membrane Permeable-Phenotype (%)” value (U2OS; [3]) was 1.75% and 5.68%, the “Population Mitochondria Different-Phenotype (%)” value (U2OS; [3]) was 0% and 5.68% and the “Population Mitotic Cells (%)” value (U2OS; [3]) was 65.26% and 47.44%. For the same compound, the “Population Normal (%)” value (U2OS; [3]) was 100%, the “Population Pyknosed Nuclei (%)” value (U2OS; [3]) was 42.79% and 41.27% and the “Population Tubulin-Different-Phenotype (%)” value (U2OS; [3]) was 4.82% and 3.41%.
